Laboratory results published in ChEMBL document CHEMBL3124927, “New C(4)- and C(1)-derivatives of furo[3,4-c]pyridine-3-ones and related compounds: evidence for site-specific inhibition of the constitutive proteasome and its immunoisoform” (Bioorg Med Chem Lett, 2014).
Calls of active or inactive are those of the source. No cut-off for these calls is given here.

Columns and labels:
[1] = Inhibition of 20s constitutive proteasome beta 1 subunit caspase-like activity in rabbit erythrocytes using Z-LLE-betaNA as substrate incubated for 15 mins prior to substrate addition measured after 45 mins by fluorescence assay; format: cell-based, Oryctolagus cuniculus
Outline: (§1)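 Purified rabbit erythrocyte constitutive 20S fraction, 0.27 nM enzyme, pre-incubated 15 min with or without inhibitor before substrate addition. Buffer pH 7.5: 20 mM Tris, 1 mM DTT, 10% glycerol, 0.02% (w/v) SDS. Fluorescence read-out. IC50 is from a percent inhibition versus concentration plot, fitted with a Hill-type equation.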

[2] = Inhibition of 20s constitutive proteasome beta 5 subunit chymotrypsin-like activity in rabbit erythrocytes using Suc-LLVY-AMC as substrate incubated for 15 mins prior to substrate addition measured after 45 mins by fluorescence assay; format: cell-based, Oryctolagus cuniculus; outline: as §1
Oryctolagus cuniculus [3] = species: Oryctolagus cuniculus; assay: Inhibition of 20s constitutive proteasome beta 2 subunit trypsin-like activity in rabbit erythrocytes using Boc-LRR-AMC as substrate at 100 uM incubated for 15 mins prior to substrate addition measured after 45 mins by fluorescence assay relative to control; format: cell-based
Outline: (§2)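 Purified rabbit erythrocyte constitutive 20S fraction, 0.27 nM enzyme, pre-incubated 15 min with or without inhibitor, then Boc-LRR-AMC added. Buffer at pH 7.5. Fluorescence read-out. IC50 is from a plot of percent inhibition against inhibitor concentration, Hill-equation fit.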

Oryctolagus cuniculus [4] = species: Oryctolagus cuniculus; assay: Inhibition of 20s constitutive proteasome beta 5 subunit chymotrypsin-like activity in rabbit erythrocytes using Suc-LLVY-AMC as substrate at 100 uM incubated for 15 mins prior to substrate addition measured after 45 mins by fluorescence assay relative to control; format: cell-based; outline: as §1
[5] = Inhibition of 20s constitutive proteasome beta 2 subunit trypsin-like activity in rabbit erythrocytes using Boc-LRR-AMC as substrate incubated for 15 mins prior to substrate addition measured after 45 mins by fluorescence assay; format: cell-based, Oryctolagus cuniculus; outline: as §2
[6] = biological target: T1, Calpain-1 catalytic subunit (Homo sapiens) (UniProt P07384); assay: Inhibition of human calpain-1 using Suc-LLVY-AMC as substrate by fluorescence assay
T1 sequence (whole entry): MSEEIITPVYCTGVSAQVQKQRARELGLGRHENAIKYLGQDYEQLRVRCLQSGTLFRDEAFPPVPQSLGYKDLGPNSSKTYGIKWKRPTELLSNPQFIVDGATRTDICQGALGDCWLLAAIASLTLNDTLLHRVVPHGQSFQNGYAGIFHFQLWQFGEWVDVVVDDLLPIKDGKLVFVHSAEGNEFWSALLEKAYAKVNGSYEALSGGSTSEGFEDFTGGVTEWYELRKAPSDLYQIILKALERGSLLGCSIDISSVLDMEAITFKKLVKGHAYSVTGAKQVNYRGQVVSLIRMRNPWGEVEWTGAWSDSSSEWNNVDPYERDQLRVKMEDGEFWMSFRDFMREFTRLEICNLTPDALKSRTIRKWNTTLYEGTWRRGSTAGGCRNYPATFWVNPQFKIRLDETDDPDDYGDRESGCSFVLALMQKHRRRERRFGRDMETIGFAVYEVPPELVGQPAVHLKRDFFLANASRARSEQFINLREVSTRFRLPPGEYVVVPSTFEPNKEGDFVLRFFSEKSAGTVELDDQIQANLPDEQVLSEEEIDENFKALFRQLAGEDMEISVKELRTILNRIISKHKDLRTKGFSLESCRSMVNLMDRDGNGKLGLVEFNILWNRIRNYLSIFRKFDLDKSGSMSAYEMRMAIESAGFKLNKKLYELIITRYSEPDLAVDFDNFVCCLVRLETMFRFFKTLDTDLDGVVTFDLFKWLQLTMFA
Outline: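 Human calpain I fraction, Suc-LLVY-AMC substrate, at 25 °C in 50 mM Tris, 10 mM DTT with CaCl2, pH 7.2. Fluorescence read-out. IC50 is from percent inhibition versus inhibitor concentration.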

[7] = biological target: Cathepsin B (Homo sapiens) (UniProt P07858); assay: Inhibition of human cathepsin B using Z-RR-AMC as substrate by fluorescence assay
Outline: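 Human cathepsin B fraction, Z-RR-AMC substrate, at 37 °C in 352 mM KH2PO4, 48 mM Na2HPO4, 1 mM EDTA, 1 mM DTT, pH 6. Fluorescence read-out. IC50 is from percent inhibition versus inhibitor concentration.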

Oryctolagus cuniculus [8] = species: Oryctolagus cuniculus; assay: Inhibition of 20s constitutive proteasome beta 2 subunit trypsin-like activity in rabbit erythrocytes using Boc-LRR-AMC as substrate at 50 uM incubated for 15 mins prior to substrate addition measured after 45 mins by fluorescence assay relative to control; format: cell-based; outline: as §2
Oryctolagus cuniculus [9] = species: Oryctolagus cuniculus; assay: Inhibition of 20s constitutive proteasome beta 1 subunit caspase-like activity in rabbit erythrocytes using Z-LLE-betaNA as substrate at 100 uM incubated for 15 mins prior to substrate addition measured after 45 mins by fluorescence assay relative to control; format: cell-based; outline: as §1

| IC50 [1] | IC50 [2] | IC50 [5] | inhibition [6] | inhibition [7] | SMILES | also measured |
| --- | --- | --- | --- | --- | --- | --- |
| Not Active | Not Active | – | – | – | O=c1c2c(-c3ccc(Cl)cc3)csc2ncn1CCc1ccc(Cl)cc1 | inhibition (Oryctolagus cuniculus [3]): 52% |
| Not Active | – | Not Active | – | – | C=C1c2c(ncn(C)c2=O)OC12CCCCC2 | inhibition (Oryctolagus cuniculus [4]): 30% |
| – | Not Active | – | – | – | C=C1c2c(ncn(CCCn3ccnc3)c2=O)OC1(C)C | IC50 ([1]; read-out: IC50): 47 µM; inhibition (Oryctolagus cuniculus [3]): 56% |
| Not Active | Not Active | – | – | – | O=c1c2c(-c3ccc(Cl)cc3)csc2ncn1CCc1ccccc1 | inhibition (Oryctolagus cuniculus [3]): 48% |
| Not Active | Not Active | Not Active | – | – | CC12CCCC=C1c1c(nc[nH]c1=O)O2 (configuration not stated) | – |
| – | Not Active | – | inactive | inactive | CC1(C)OC(=O)c2c1ccnc2N | IC50 ([1]; read-out: IC50): 7.9 µM; inhibition (Oryctolagus cuniculus [3]): 35% |
| – | Not Active | Not Active | inactive | inactive | Cc1nccc2c1C(=O)OC21CCCCC1 | IC50 ([1]; read-out: IC50): 16.1 µM |
| Not Active | Not Active | – | – | – | Cc1sc2ncn(CCCn3ccnc3)c(=O)c2c1C | inhibition (Oryctolagus cuniculus [8]): 42% |
| Not Active | Not Active | Not Active | – | – | C=C1c2c(ncn(CC(O)COc3ccccc3)c2=O)OC1(C)C (configuration not stated) | – |
| – | – | Not Active | inactive | inactive | CCC1(C)OC(=O)c2c1ccnc2N (configuration not stated) | IC50 ([1]; read-out: IC50): 7 µM; inhibition (Oryctolagus cuniculus [4]): 21.5% |
| Not Active | – | – | inactive | inactive | CC1(C)OC(=O)c2c1ccnc2NCC(O)COc1ccc(Cl)cc1 (configuration not stated) | inhibition (Oryctolagus cuniculus [4]): 63%; IC50 ([5]; read-out: IC50): 48.1 µM |
| Not Active | Not Active | Not Active | inactive | inactive | CC1(C)OC(=O)C(C(N)=O)=C1/C=C/c1ccccc1 | – |
| – | Not Active | Not Active | inactive | inactive | O=C1OC2(CCCCC2)c2ccnc(O)c21 | IC50 ([1]; read-out: IC50): 27.8 µM |
| – | – | Not Active | inactive | inactive | CC1(C)OC(=O)c2c1ccnc2Nc1ccc(Cl)cc1 | inhibition (Oryctolagus cuniculus [9]): 41.5%; inhibition (Oryctolagus cuniculus [4]): 24.5% |
| Not Active | Not Active | Not Active | inactive | inactive | O=c1[nH]ccc2c1c(=O)oc1ccccc12 | – |
| Not Active | Not Active | – | inactive | inactive | Cc1nccc2c1C(=O)OC2(C)C | IC50 ([5]; read-out: IC50): 88 µM |
| – | – | Not Active | inactive | inactive | O=C1OC2(CCCCC2)c2ccnc(S)c21 | inhibition (Oryctolagus cuniculus [9]): 20%; inhibition (Oryctolagus cuniculus [4]): 52% |
| Not Active | Not Active | – | – | – | C=C1c2c(ncn(CCCN3CCOCC3)c2=O)OC1(C)C | inhibition (Oryctolagus cuniculus [3]): 48% |
| – | Not Active | Not Active | inactive | inactive | CC1(C)OC(=O)c2c1ccnc2O | IC50 ([1]; read-out: IC50): 16.7 µM |

Continued, compound first:

| SMILES | IC50 [1] | IC50 [2] | IC50 [5] | inhibition [6] | inhibition [7] | also measured |
| --- | --- | --- | --- | --- | --- | --- |
| CC1(C)OC(=O)c2c1ccnc2NCC(O)COc1ccccc1 (configuration not stated) | – | Not Active | Not Active | inactive | inactive | IC50 ([1]; read-out: IC50): 48.1 µM |
| Cc1sc2ncn(CCc3ccc(Cl)cc3)c(=O)c2c1C | Not Active | Not Active | – | – | – | IC50 ([5]; read-out: IC50): 56 µM |
| Cc1sc2ncn(CCCN3CCOCC3)c(=O)c2c1C | Not Active | Not Active | – | – | – | inhibition (Oryctolagus cuniculus [3]): 53% |
| Cc1sc2ncn(CCc3ccccc3)c(=O)c2c1C | Not Active | Not Active | – | – | – | inhibition (Oryctolagus cuniculus [3]): 42% |
| C=C1c2c(nc[nH]c2=O)OC1(C)C | Not Active | Not Active | – | – | – | IC50 ([5]; read-out: IC50): 59 µM |
| C=C1c2c(ncn(-c3ccc(Br)cc3)c2=O)OC1(C)C | Not Active | Not Active | – | – | – | inhibition (Oryctolagus cuniculus [3]): 29% |
| C[C@@]12OC(=O)[C@]1([C@@H](O)[C@@H]1C=CCCC1)NC(=O)[C@@H]2CCCl [MARIZOMIB] | – | – | – | – | – | IC50 ([1]; read-out: IC50): 0.46 µM; IC50 ([2]; read-out: IC50): 0.0026 µM; IC50 ([5]; read-out: IC50): 0.021 µM |
| Nc1nccc2c1C(=O)OC21CCCCC1 | – | Not Active | Not Active | inactive | inactive | IC50 ([1]; read-out: IC50): 8.4 µM |
| CC1(C)OC(=O)c2c1ccnc2NCC(O)COc1ccc(F)cc1 (configuration not stated) | Not Active | – | Not Active | inactive | inactive | inhibition (Oryctolagus cuniculus [4]): 29% |
| Cc1cc(=O)oc2cc[nH]c(=O)c12 | Not Active | – | – | inactive | inactive | IC50 ([2]; read-out: IC50): 29.4 µM; IC50 ([5]; read-out: IC50): 8.7 µM |
| CCOC(=O)C1=C(/C=C/N(C)C)C(C)(C)OC1=O | Not Active | Not Active | Not Active | inactive | inactive | – |
| CC1(C)OC(=O)c2c1ccnc2NNC(N)=S | – | – | – | inactive | inactive | inhibition (Oryctolagus cuniculus [9]): 41%; inhibition (Oryctolagus cuniculus [4]): 26%; inhibition (Oryctolagus cuniculus [3]): 29% |
| Cc1ccc(OCC(O)CNc2nccc3c2C(=O)OC3(C)C)cc1 (configuration not stated) | Not Active | – | – | inactive | inactive | inhibition (Oryctolagus cuniculus [4]): 36.5%; IC50 ([5]; read-out: IC50): 60.8 µM |
| CC(N)C1=C(c2ccccc2)C(C)(C)OC1=O (configuration not stated) | Not Active | Not Active | Not Active | inactive | inactive | – |
| CC1(C)OC(=O)c2c1ccnc2N1CCCCC1 | – | Not Active | Not Active | inactive | inactive | inhibition (Oryctolagus cuniculus [9]): 41.6% |
| C=C1c2c(ncn(CC(O)CN3CCOCC3)c2=O)OC1(C)C (configuration not stated) | Not Active | – | Not Active | – | – | inhibition (Oryctolagus cuniculus [4]): 33% |
| C=C1c2c(ncn(CCO)c2=O)OC1(C)C | Not Active | Not Active | Not Active | – | – | – |
| CC1(C)OC(=O)c2c1ccnc2S | – | – | Not Active | inactive | inactive | inhibition (Oryctolagus cuniculus [9]): 48%; IC50 ([2]; read-out: IC50): 79 µM |
| Cc1ccc(CCn2cnc3sc(C)c(C)c3c2=O)cc1 | Not Active | Not Active | Not Active | – | – | – |
| CC1(C)OC(=O)C(C(N)=S)=C1c1ccccc1 | Not Active | Not Active | Not Active | inactive | inactive | – |
| C=C1c2c(nc[nH]c2=O)OC1(C)c1ccccc1 (configuration not stated) | Not Active | Not Active | Not Active | – | – | – |
| O=c1c2c(-c3ccc(Cl)cc3)csc2ncn1CCc1ccc(F)cc1 | Not Active | Not Active | – | – | – | inhibition (Oryctolagus cuniculus [8]): 56% |
